39 compounds from PubChem BioAssay can be followed below.

Unmarked numbers belong to inactive results. The source made the active and inactive calls.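 How the source made its calls, unless noted: active means growth inhibition above a set limit, 3 SD over mean compound inhibition, in both replicates (cut at about 43% in these data); inconclusive means above the limit in only one replicate; inactive means at or below the limit in both replicates.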

A short description of the first test: Restrictive medium S. cerevisiae growth inhibition, OD615, pilot screen of yeast lifespan reduction project, restrictive growth control (AID 706).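 Further: modified DeaD lifespan yeast strain shifted to restrictive glucose medium.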 Particulars: OD615, 48 h, at 10 µM, hits give high values. In a few lines: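 Buffer or medium: restrictive glucose medium (CSMM-D); test system: modified S. cerevisiae; doses: single dose of 10 µM compound final, 0.25% DMSO; schedule: 48 h compound exposure at 30 °C; detection: absorbance (optical density) measured at 615 nm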
Take `CN(C)c1ccc(NC(=O)Cn2cc3c(n2)CCCC3)cc1`: the growth inhibition was 13.9%.

Consider `CCOC(=O)c1cc(NC(=O)SCC(=O)O)c(C)nc1C`, for which the growth inhibition is 0.73%.

In the case of `Cc1nc2ccccc2c2oc(C(=O)NCC3COc4ccccc4O3)cc12` (stereo not drawn), the growth inhibition was -3.1%.

As for `O=C(CS(=O)(=O)c1cn(Cc2ccc(F)cc2)c2ccccc12)N1CCCCC1`, the growth inhibition was -12.8%.

In the case of `Cc1ccc(C2c3c(oc4ccccc4c3=O)C(=O)N2c2nnc(C(C)C)s2)o1` (stereo not drawn), the growth inhibition is -9.87%.

Regarding `Cc1cc(C)c2c(=O)n(CC(=O)NCCCN3CCN(c4ccccc4F)CC3)sc2n1`, the growth inhibition is 7.71%.

As for `COc1ccccc1S(=O)(=O)Cc1ccc(C(=O)NCCN2CCCCCC2)o1`, the growth inhibition is -14.5%.

Take `COc1ccc(C2C(C(=O)Nc3cccnc3)=C(C)Nc3nc(-c4cccs4)nn32)cc1OC` (stereo not drawn): the growth inhibition was -8.04%.

Take `Cc1cc(=O)oc2cc(OCC#N)ccc12`: the growth inhibition is -4.6%.

Consider `CC1=C(C(N)=O)C(c2ccccn2)n2nc(SCc3ccccc3)nc2N1` (stereo not drawn), for which the growth inhibition was 3.69%.

Regarding `OC1(c2cccc(C(F)(F)F)c2)CCN(c2ccc(-c3ccccc3)nn2)CC1`, the growth inhibition is -9.3%.

For the compound `CCOC(=O)CSC1=C(C#N)C(c2ccc(C)o2)CC(=O)N1` (stereo not drawn), the growth inhibition is 7.01%.

`O=C(Nc1nc2c(s1)CCCC2)C1COc2ccccc2O1` (stereo not drawn): the growth inhibition is -7.76%.

Regarding `Cc1ccccc1Cn1nc(C)c(NC(=O)c2noc3c2CCc2ccccc2-3)c1C`, the growth inhibition is 1.82%.

On to `O=C(C1CC1)N1CCc2cc(Br)cc(S(=O)(=O)N3CCOCC3)c21`, for which the growth inhibition is -12.8%.

As for `C/C=C/COC(=O)c1[nH]c2c(c1C)C(=O)CC(c1ccco1)C2` (stereo not drawn), the growth inhibition is -2.88%.

Turning to `Cc1ccc2nc(NC(=O)Cn3cc4c(n3)CCCCC4)sc2c1`, the growth inhibition is 10.6%.

Consider `Cn1c(=O)oc2cc(S(=O)(=O)N3CCN(c4ccccn4)CC3)ccc21`, for which the growth inhibition is -3.75%.

Take `Cc1cccc(N(CC(=O)N2CCCC2)S(=O)(=O)c2ccccc2)c1C`: the growth inhibition was 4.24%.

For the compound `CC(Sc1n[nH]c(=O)[nH]c1=O)C(=O)OCc1ccccc1` (stereo not drawn), the growth inhibition was -8.41%.

For the compound `O=C(Nc1ccncc1)c1cc2ccccc2o1`, the growth inhibition is -6.96%.

`CCOc1ccccc1NC(=O)C1CCCN(S(=O)(=O)c2cccc3cccnc23)C1` (stereo not drawn): the growth inhibition is -21%.

In the case of `O=C(Nc1nc(-c2ccncc2)cs1)C1COc2ccccc2O1` (stereo not drawn), the growth inhibition is 33.5%.

For the compound `CC(C)C(CO)NC(=O)CC(=O)NC(CO)C(C)C` (stereo not drawn), the growth inhibition is -1.44%.

Regarding `C(=N\n1cnnc1)/c1cccc(OCCOc2ccccc2)c1`, the growth inhibition was 13.9%.

In the case of `C/C=C/COC(=O)c1[nH]c2c(c1C)C(=O)CC(c1ccc(N(C)C)cc1)C2` (stereo not drawn), the growth inhibition was -9.05%.

As to `Cc1ccc(C)c(N2CCN(CCCNC(=O)Cn3cc4c(n3)CCC(C)C4)CC2)c1` (stereo not drawn), the growth inhibition was 10.4%.

On to `CCOC(=O)c1ccc(N=c2sc(C(=O)OC)cc(=O)n2Cc2ccco2)cc1`, for which the growth inhibition was -2.14%.

On to `Cc1ccccc1-c1nc(CN2CCC(C(=O)NC3CCN(Cc4ccccc4)CC3)CC2)c(C)o1`, for which the growth inhibition was -3.5%.

Regarding `CC(=O)n1cc(-c2ccncc2)c2ccccc21`, the growth inhibition was -1.47%.

Turning to `C/C=C/CSc1nc2c(c(=O)[nH]c(=O)n2C)n1Cc1ccc(C)cc1`, the growth inhibition is 1.29%.

Consider `O=C(NCCN1C(=O)C2C3C=CC(C3)C2C1=O)Nc1ccccn1` (stereo not drawn), for which the growth inhibition was -0.24%.

With `CC1CCCCN1S(=O)(=O)c1ccc(NC(=O)c2cccs2)cc1` (stereo not drawn), the growth inhibition is -13.5%.

`CCOc1ccc(N(CC(=O)Nc2cccc(OC)c2)S(=O)(=O)c2c(C)noc2C)cc1`: the growth inhibition was 3.05%.

Consider `CCOC(=O)N1CCN(C(=O)CN(C2CCCCC2)S(=O)(=O)c2ccc(F)cc2)CC1`, for which the growth inhibition is -5.59%.

As to `COc1cccc(-c2nc(CS(=O)(=O)CC(=O)Nc3cc(C)ccc3C)c(C)o2)c1`, the growth inhibition is -3.22%.

Consider `Cc1cc(=O)oc2c1ccc1oc(/C(=N/O)c3ccccc3)c(C)c12`, for which the growth inhibition is 10.6%.

As to `Cc1cc(/C=N/n2cnnc2)c(C)n1-c1cccc(Cl)c1`, the growth inhibition was 22.7%.

For the compound `Cc1cc(C)c2c(=O)n(CC(=O)NCCCN3CCOCC3)sc2n1`, the growth inhibition is 0.575%.

The next test can be described thus: viability gain of MRP-1-high H69AR cells under doxorubicin, pilot screen, MRP-1 activator project, CellTiter-Glo, duplicate (AID 807;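 active means viability increase at or above a cutoff of the median across tested compounds plus 3 SD, cut at about 8.5% in these data, passing the limit was not always enough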;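 further: compound pretreatment 18-22 h then 72 h combined with doxorubicin; 0% = doxorubicin alone and 100% = vehicle without doxorubicin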). Conditions: H69AR viability with doxorubicin, CellTiter-Glo luminescence; at 10 µM; hits give high values.
For the compound `CN(C)c1ccc(NC(=O)Cn2cc3c(n2)CCCC3)cc1`, the viability increase was -2.45%.

Turning to `CCOC(=O)c1cc(NC(=O)SCC(=O)O)c(C)nc1C`, the viability increase was 2.31%.

Turning to `Cc1nc2ccccc2c2oc(C(=O)NCC3COc4ccccc4O3)cc12` (stereo not drawn), the viability increase is -1.89%.

`O=C(CS(=O)(=O)c1cn(Cc2ccc(F)cc2)c2ccccc12)N1CCCCC1`: the viability increase was -3.63%.

Turning to `Cc1ccc(C2c3c(oc4ccccc4c3=O)C(=O)N2c2nnc(C(C)C)s2)o1` (stereo not drawn), the viability increase is -3.23%.

Take `Cc1cc(C)c2c(=O)n(CC(=O)NCCCN3CCN(c4ccccc4F)CC3)sc2n1`: the viability increase is -7.84%.

In the case of `COc1ccccc1S(=O)(=O)Cc1ccc(C(=O)NCCN2CCCCCC2)o1`, the viability increase is -2.82%.

As for `COc1ccc(C2C(C(=O)Nc3cccnc3)=C(C)Nc3nc(-c4cccs4)nn32)cc1OC` (stereo not drawn), the viability increase is -1.12%.

For `Cc1cc(=O)oc2cc(OCC#N)ccc12`, the viability increase is 1.11%.

For `CC1=C(C(N)=O)C(c2ccccn2)n2nc(SCc3ccccc3)nc2N1` (stereo not drawn), the viability increase was 2.38%.

As to `OC1(c2cccc(C(F)(F)F)c2)CCN(c2ccc(-c3ccccc3)nn2)CC1`, the viability increase is -8.34%.

For the compound `CCOC(=O)CSC1=C(C#N)C(c2ccc(C)o2)CC(=O)N1` (stereo not drawn), the viability increase was -5.31%.

As for `O=C(Nc1nc2c(s1)CCCC2)C1COc2ccccc2O1` (stereo not drawn), the viability increase was 0.74%.

Turning to `Cc1ccccc1Cn1nc(C)c(NC(=O)c2noc3c2CCc2ccccc2-3)c1C`, the viability increase is 10.6% (active).

For `O=C(C1CC1)N1CCc2cc(Br)cc(S(=O)(=O)N3CCOCC3)c21`, the viability increase was -5.31%.

Take `C/C=C/COC(=O)c1[nH]c2c(c1C)C(=O)CC(c1ccco1)C2` (stereo not drawn): the viability increase was -4.93%.

As to `Cc1ccc2nc(NC(=O)Cn3cc4c(n3)CCCCC4)sc2c1`, the viability increase was -3.78%.

With `Cn1c(=O)oc2cc(S(=O)(=O)N3CCN(c4ccccn4)CC3)ccc21`, the viability increase is -5.33%.

Consider `Cc1cccc(N(CC(=O)N2CCCC2)S(=O)(=O)c2ccccc2)c1C`, for which the viability increase is -1.18%.

Take `CC(Sc1n[nH]c(=O)[nH]c1=O)C(=O)OCc1ccccc1` (stereo not drawn): the viability increase is 0.49%.

Take `O=C(Nc1ccncc1)c1cc2ccccc2o1`: the viability increase is -0.51%.

Turning to `CCOc1ccccc1NC(=O)C1CCCN(S(=O)(=O)c2cccc3cccnc23)C1` (stereo not drawn), the viability increase was -3.58%.

Turning to `O=C(Nc1nc(-c2ccncc2)cs1)C1COc2ccccc2O1` (stereo not drawn), the viability increase was -5.71%.

Regarding `CC(C)C(CO)NC(=O)CC(=O)NC(CO)C(C)C` (stereo not drawn), the viability increase is -0.9%.

In the case of `C(=N\n1cnnc1)/c1cccc(OCCOc2ccccc2)c1`, the viability increase is 0.62%.

For the compound `C/C=C/COC(=O)c1[nH]c2c(c1C)C(=O)CC(c1ccc(N(C)C)cc1)C2` (stereo not drawn), the viability increase was -2.69%.

In the case of `Cc1ccc(C)c(N2CCN(CCCNC(=O)Cn3cc4c(n3)CCC(C)C4)CC2)c1` (stereo not drawn), the viability increase is -6.04%.

As for `CCOC(=O)c1ccc(N=c2sc(C(=O)OC)cc(=O)n2Cc2ccco2)cc1`, the viability increase was -8.48%.

As for `Cc1ccccc1-c1nc(CN2CCC(C(=O)NC3CCN(Cc4ccccc4)CC3)CC2)c(C)o1`, the viability increase is -7.96%.

On to `CC(=O)n1cc(-c2ccncc2)c2ccccc21`, for which the viability increase was -3.7%.

Consider `C/C=C/CSc1nc2c(c(=O)[nH]c(=O)n2C)n1Cc1ccc(C)cc1`, for which the viability increase was -4.39%.

For `O=C(NCCN1C(=O)C2C3C=CC(C3)C2C1=O)Nc1ccccn1` (stereo not drawn), the viability increase was -0.81%.

As for `CC1CCCCN1S(=O)(=O)c1ccc(NC(=O)c2cccs2)cc1` (stereo not drawn), the viability increase is -4.32%.

Consider `CCOc1ccc(N(CC(=O)Nc2cccc(OC)c2)S(=O)(=O)c2c(C)noc2C)cc1`, for which the viability increase was -4.75%.

Turning to `CCOC(=O)N1CCN(C(=O)CN(C2CCCCC2)S(=O)(=O)c2ccc(F)cc2)CC1`, the viability increase was 0.22%.

Take `COc1cccc(-c2nc(CS(=O)(=O)CC(=O)Nc3cc(C)ccc3C)c(C)o2)c1`: the viability increase is -1.75%.

`Cc1cc(=O)oc2c1ccc1oc(/C(=N/O)c3ccccc3)c(C)c12`: the viability increase is 5.23%.

On to `Cc1cc(/C=N/n2cnnc2)c(C)n1-c1cccc(Cl)c1`, for which the viability increase is -3.15%.

In the case of `Cc1cc(C)c2c(=O)n(CC(=O)NCCCN3CCOCC3)sc2n1`, the viability increase was -4.85%.
